According to ChEMBL document CHEMBL3244396, “Synthesis and antileukemic activity of 5-substituted 2,3-dihydro-6,7-bis(hydroxymethyl)-1H-pyrrolizine diesters” (J Med Chem, 1977):
Converted amounts (≈) assume the structure as drawn.

What was measured:
L1210 [1] = assay: Antileukemic activity against mouse L1210 cells allografted in male CDF1 mouse assessed as change in body weight at 50 mg/kg, ip administered daily for 9 days as Klucel suspension starting 24 hrs after tumor inoculation; format: functional; details: route intraperitoneal
How it was run: (§1)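 Ascitic fluid carrying L1210 cells was inoculated ip. Compound was given ip as a Klucel (hydroxypropylcellulose) suspension in nine daily doses, starting 24 h after inoculation. Body-weight difference (treated minus control) was recorded on day 5. Survival was scored as %T/C of mean survival time.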

L1210 [2] = assay: Antileukemic activity against mouse L1210 cells allografted in female CDF1 mouse assessed as change in body weight at 50 mg/kg, ip administered daily for 9 days as Klucel suspension starting 24 hrs after tumor inoculation; format: functional; details: route intraperitoneal; how it was run: as §1
L1210 [3] = assay: Antileukemic activity against mouse L1210 cells allografted in male CDF1 mouse assessed as host mean survival time at 100 mg/kg, ip administered daily for 9 days as Klucel suspension starting 24 hrs after tumor inoculation relative to control; format: functional; details: route intraperitoneal
How it was run: (§2)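 L1210 leukemia given as an ascitic fluid cell inoculum, ip, to mice of the strain and sex in each line. Test material was given ip for nine daily doses starting 24 h after inoculation, in a Klucel (hydroxypropylcellulose) suspension. Read-out is mean survival time as %T/C versus controls, with >125 taken as significant.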

Mus musculus [4] = assay: Toxicity in male CDF1 mouse allografted with mouse L1210 cells assessed as animal survival at 200 mg/kg, ip administered daily for 9 days as Klucel suspension starting 24 hrs after tumor inoculation measured on fifth day; format: organism-based; set-up: dose 200 mg/kg, route intraperitoneal; details: in vivo
How it was run: (§3)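 L1210 leukemia passaged as ascitic fluid and inoculated ip. Test agent given ip as a Klucel (hydroxypropylcellulose) suspension, nine daily doses starting 24 h after tumor inoculation. Acute toxicity read as toxicity-day survivors per group (out of 6), recorded on day 5. Animal weight difference T − C was also recorded. Follows NCI screening protocols.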

L1210 [5] = assay: Antileukemic activity against mouse L1210 cells allografted in male CDF1 mouse assessed as change in body weight at 100 mg/kg, ip administered daily for 9 days as Klucel suspension starting 24 hrs after tumor inoculation; format: functional; details: route intraperitoneal; how it was run: as §1
L1210 [6] = assay: Antileukemic activity against mouse L1210 cells allografted in female CDF1 mouse assessed as host mean survival time at 100 mg/kg, ip administered daily for 9 days as Klucel suspension starting 24 hrs after tumor inoculation relative to control; format: functional; details: route intraperitoneal; how it was run: as §2
L1210 [7] = assay: Antileukemic activity against mouse L1210 cells allografted in male CDF1 mouse assessed as host mean survival time at 50 mg/kg, ip administered daily for 9 days as Klucel suspension starting 24 hrs after tumor inoculation relative to control; format: functional; details: route intraperitoneal; how it was run: as §2
L1210 [8] = assay: Antileukemic activity against mouse L1210 cells allografted in female CDF1 mouse assessed as host mean survival time at 200 mg/kg, ip administered daily for 9 days as Klucel suspension starting 24 hrs after tumor inoculation relative to control; format: functional; details: route intraperitoneal; how it was run: as §2
Mus musculus [9] = assay: Toxicity in male CDF1 mouse allografted with mouse L1210 cells assessed as animal survival at 100 mg/kg, ip administered daily for 9 days as Klucel suspension starting 24 hrs after tumor inoculation measured on fifth day; format: organism-based; set-up: dose 100 mg/kg, route intraperitoneal; details: in vivo; how it was run: as §3
L1210 [10] = assay: Antileukemic activity against mouse L1210 cells allografted in female CDF1 mouse assessed as change in body weight at 400 mg/kg, ip administered daily for 9 days as Klucel suspension starting 24 hrs after tumor inoculation; format: functional; details: route intraperitoneal; how it was run: as §1
[11] = Cytotoxicity against human 9KB cells treated as ethanol solution; format: functional; details: read-out: ED50 (the source's name)
How it was run: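 Compound applied as an ethanol solution; activity read out as ED50 under the general screening protocol.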

L1210 [12] = assay: Antileukemic activity against mouse L1210 cells allografted in female CDF1 mouse assessed as host mean survival time at 50 mg/kg, ip administered daily for 9 days as Klucel suspension starting 24 hrs after tumor inoculation relative to control; format: functional; details: route intraperitoneal; how it was run: as §2
Mus musculus [13] = assay: Toxicity in female CDF1 mouse allografted with mouse L1210 cells assessed as animal survival at 400 mg/kg, ip administered daily for 9 days as Klucel suspension starting 24 hrs after tumor inoculation measured on fifth day; format: organism-based; set-up: dose 400 mg/kg, route intraperitoneal; details: in vivo; how it was run: as §3
L1210 [14] = assay: Antileukemic activity against mouse L1210 cells allografted in male CDF1 mouse assessed as host mean survival time at 200 mg/kg, ip administered daily for 9 days as Klucel suspension starting 24 hrs after tumor inoculation relative to control; format: functional; details: route intraperitoneal; how it was run: as §2
L1210 [15] = assay: Antileukemic activity against mouse L1210 cells allografted in female CDF1 mouse assessed as change in body weight at 200 mg/kg, ip administered daily for 9 days as Klucel suspension starting 24 hrs after tumor inoculation; format: functional; details: route intraperitoneal; how it was run: as §1
Mus musculus [16] = assay: Toxicity in male CDF1 mouse allografted with mouse L1210 cells assessed as animal survival at 50 mg/kg, ip administered daily for 9 days as Klucel suspension starting 24 hrs after tumor inoculation measured on fifth day; format: organism-based; set-up: dose 50 mg/kg, route intraperitoneal; details: in vivo; how it was run: as §3
L1210 [17] = assay: Antileukemic activity against mouse L1210 cells allografted in male CDF1 mouse assessed as change in body weight at 200 mg/kg, ip administered daily for 9 days as Klucel suspension starting 24 hrs after tumor inoculation; format: functional; details: route intraperitoneal; how it was run: as §1
Mus musculus [18] = assay: Toxicity in female CDF1 mouse allografted with mouse L1210 cells assessed as animal survival at 50 mg/kg, ip administered daily for 9 days as Klucel suspension starting 24 hrs after tumor inoculation measured on fifth day; format: organism-based; set-up: dose 50 mg/kg, route intraperitoneal; details: in vivo; how it was run: as §3
L1210 [19] = assay: Antileukemic activity against mouse L1210 cells allografted in female CDF1 mouse assessed as change in body weight at 100 mg/kg, ip administered daily for 9 days as Klucel suspension starting 24 hrs after tumor inoculation; format: functional; details: route intraperitoneal; how it was run: as §1

Compound: COc1ccc(-c2c(COC(C)=O)c(COC(C)=O)c3n2CCC3)cc1
- Activity (L1210 [1]): -2.9 g
- Activity (L1210 [2]): -1 g
- T/C (L1210 [3]): 78%
- Activity (Mus musculus [4]): Non-toxic
- Activity (L1210 [5]): -7.2 g
- T/C (L1210 [6]): 65%
- T/C (L1210 [7]): 113%
- T/C (L1210 [8]): 65%
- Activity (Mus musculus [9]): Non-toxic
- Activity (L1210 [10]): -0.1 g
- EC50 [11]: 2.5 µg/mL (≈ 6.99 µM)
- T/C (L1210 [12]): 77%
- Activity (Mus musculus [13]): Toxic
- T/C (L1210 [14]): 130%
- Activity (L1210 [15]): -2.5 g
- Activity (Mus musculus [16]): Non-toxic
- Activity (L1210 [17]): -5.2 g
- Activity (Mus musculus [18]): Non-toxic
- Activity (L1210 [19]): -2.5 g
